# Screens: PubChem, The Scripps Research Institute Molecular Screening Center
# Sampled rows, rich in hits. Any-hit rate of the full collection: about 2%.
# TCR CD3 inh – inhibitors of human TCR-CD3 interaction, primary screen, biochemical, fluorescence, TAMRA-labeled TCR probe. AID 651800, 2012. inhibition, % at 9.4 µM. T-cell receptor (TCR). 360,000 compounds, 0.37% hits;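 note: recombinant mutant TCR 2C K166C tagged with TAMRA read by polarization; 0% = receptor in buffer alone and 100% = receptor with positive control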
# HTRA1 inhibitor – HTRA1 serine protease inhibitors, primary screen, biochemical, fluorescence polarization, HTS. recombinant HTRA1, FP-rhodamine activity-based probe. 340,000 compounds, 0.5% hits. inhibition, % at 5.96 µM. AID 504803, 2011; in the data active = inhibition above about 36%;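 note: 0% = enzyme with DMSO and 100% = wells lacking enzyme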
# PAD4 inh – human PAD4 inhibitors, primary screen, biochemical, fluorescence polarization, 1536-well format | recombinant PAD4, RCA probe fluorescence polarization | AID 485272, 2010 | inhibition, % at 6.36 µM | 330,000 compounds, 0.41% hits;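 active = percent inhibition above a cutoff equal to the mean of all tested compounds plus 3 SD, cut at about 15% in these data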;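 note: 0% = PAD4 with RCA probe and DMSO and 100% = probe without PAD4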
# mABHD4 FP – ABHD4 inhibitors, primary screen, biochemical, fluorescence polarization, mouse | (Lyso)-N-acylphosphatidylethanolamine lipase (Mus musculus), Q8VD66 | purified mABHD4, FP-Rh probe fluorescence polarization | inhibition, % at 8.92 µM | 370,000 compounds, 0.54% hits | AID 720543, 2013;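 active = inhibition exceeding the mean over every tested compound plus 3 SD, cut at about 30% in these data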;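 note: 0% = plate median of compound wells and 100% = S159A mutant with DMSO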
# Target sequence (Q8VD66 whole entry, looked up): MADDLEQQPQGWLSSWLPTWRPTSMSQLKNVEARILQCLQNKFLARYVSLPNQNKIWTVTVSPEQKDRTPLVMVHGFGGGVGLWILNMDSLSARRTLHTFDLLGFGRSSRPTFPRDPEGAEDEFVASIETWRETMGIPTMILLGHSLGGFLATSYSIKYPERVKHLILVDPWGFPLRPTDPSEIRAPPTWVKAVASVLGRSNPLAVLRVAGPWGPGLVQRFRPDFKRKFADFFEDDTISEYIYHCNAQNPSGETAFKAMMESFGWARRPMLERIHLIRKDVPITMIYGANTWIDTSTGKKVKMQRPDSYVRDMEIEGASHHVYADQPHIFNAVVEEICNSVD
#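 Material: mouse ABHD4 enzyme, wild type; Benchmarks: S159A mutant high control, sample median low control; Buffer or medium: HEPES pH 7.0, NaCl, Pluronic buffer; Signal: fluorescence polarization; Read-out: percent inhibition of probe binding, normalized to plate controls; Timing: pre-incubation 45 min, probe exposure 60 min, at 25 °C; Dosing: 8.92 µM, single dose.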
# TDP2 absorb – human TDP2 enzyme inhibitors, primary screen, biochemical, epi absorbance, recombinant enzyme. Tyrosyl-DNA phosphodiesterase 2 (Homo sapiens), O95551. T5PNP hydrolysis, p-nitrophenol absorbance 415 nm. inhibition, % at 12.8 µM. 370,000 compounds, 0.34% hits. AID 720702, 2013;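 active = inhibition above the mean of all tested compounds plus 3 SD, set per campaign, cut at about 25% in these data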;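 note: 0% = DMSO with enzyme and 100% = buffer with substrate but no TDP2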
# Target sequence (O95551 whole entry, looked up): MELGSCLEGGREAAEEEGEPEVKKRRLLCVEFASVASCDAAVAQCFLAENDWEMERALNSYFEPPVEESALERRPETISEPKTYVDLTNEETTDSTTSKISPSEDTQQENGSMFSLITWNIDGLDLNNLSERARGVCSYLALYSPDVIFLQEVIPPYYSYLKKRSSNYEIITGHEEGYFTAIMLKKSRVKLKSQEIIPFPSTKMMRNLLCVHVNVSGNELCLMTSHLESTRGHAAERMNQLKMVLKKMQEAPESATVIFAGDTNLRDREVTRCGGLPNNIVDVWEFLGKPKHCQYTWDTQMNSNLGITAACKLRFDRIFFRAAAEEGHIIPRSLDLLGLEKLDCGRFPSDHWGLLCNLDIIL
#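 Test system: human TDP2 enzyme; Input: 120 nM TDP2 per well; Buffer or medium: Mg2+-containing Tris-HCl buffer, pH 7.5; Reagent: 5 mM T5PNP; Dosing: 12.8 µM single point, 1% DMSO; Incubation: reaction 2 h, 37 °C; Detection: p-Nitrophenol epi absorbance; Read-out: % inhibition relative to enzyme-containing and enzyme-free wells; Replicates: single well per compound.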
# SIAE inh – human SIAE inhibitors, primary screen, biochemical, fluorescence polarization, FP-Rh probe, 1536-well HTS. SIAE FP-Rh probe binding. Sialate O-acetylesterase (Homo sapiens), Q9HAT2. inhibition, % at 9.66 µM. 370,000 compounds, 0.69% hits;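 active = inhibition above a cutoff: mean of compounds within the control limits plus 3 SD of those, cut at about 17% in these data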;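 note: 0% = plate median of compound wells and 100% = probe without SIAE protein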
# HTRA1 inh conf – HTRA1 protease inhibitors, retest, confirmation, biochemical, fluorescence polarization | recombinant HTRA1, FP-rhodamine activity-based probe | shares compounds with HTRA1 inhibitor | inhibition, % at 5.96 µM | 1,600 compounds, 66% hits;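 active = mean inhibition over three repeats above a set limit taken from the earlier primary screen, cut at about 37% in these data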;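 note: 0% = HTRA1 with DMSO and 100% = wells lacking HTRA1; inhibitors block probe binding so polarization drops and inhibition rises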
# BSA TAMRA ctr – compounds interfering with TAMRA-BSA probe, counter-screen for TCR-CD3 interaction inhibitor project, biochemical, fluorescence, TAMRA-labeled BSA. inhibition, % at 9.4 µM. TAMRA-labeled BSA probe fluorescence counterscreen. 1,200 compounds, 10% hits. shares compounds with TCR CD3 inh; in the data active = inhibition above about 23%;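 note: 0% = buffer low control and 100% = reference high control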
# TCR-CD3 inh conf – TCR-CD3 interaction inhibitors, retest, confirmation, biochemical, fluorescence, TAMRA-labeled TCR probe. shares compounds with TCR CD3 inh. TAMRA-labeled TCR probe fluorescence binding assay. inhibition, % at 9.4 µM. 1,200 compounds, 48% hits
# ABHD4 confirm – ABHD4 inhibitors, retest, confirmation, biochemical, fluorescence polarization, mouse. shares compounds with mABHD4 FP. inhibition, % at 8.92 µM. purified mABHD4, FP-Rh probe fluorescence polarization. 1,800 compounds, 55% hits;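 active = mean inhibition across replicates above the hit cutoff set in the primary screen, cut at about 30% in these data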;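 note: 0% = wild-type ABHD4 with DMSO and 100% = catalytically dead S159A mutant with DMSO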
# SIAE confirm – human SIAE inhibitors, retest, confirmation, biochemical, fluorescence polarization, FP-Rh probe, triplicate; shares compounds with SIAE inh; SIAE FP-Rh activity-based probe; inhibition, % at 9.66 µM; 2,300 compounds, 13% hits;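 active = mean inhibition of the replicates above the hit cutoff set in the primary screen, cut at about 17% in these data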;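 note: 0% = SIAE with DMSO and probe and 100% = probe without SIAE; inhibitors lower polarization as more probe stays unbound to SIAE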
# An asterisk follows results filed as active; nt = not tested or not shown. Cut-off read from the data, not from the text of the source, unless noted: active = inhibition above about 19%; inactive = the rest.
SMILES,TCR CD3 inh,HTRA1 inhibitor,PAD4 inh,mABHD4 FP,TDP2 absorb,SIAE inh,BSA TAMRA ctr,TCR-CD3 inh conf,others
O=[N+]([O-])c1ccc(N2CCCC2)cc1N/N=C1\CN2CCC1CC2,-9.7,1.1,-3.8,1.4,-4.6,0.6,nt,nt,
CC(C)(C)C(=O)O[C@H]1CC[C@@]2(C)C(=CC(=O)C3C2CC[C@]2(C)C(=O)CCC32)C1 (stereo partly drawn),-4.5,-1.7,-0.8,8.3,12.5,1.8,nt,nt,
S=C(NCCc1ccccc1)N1Cc2cc(-c3ccccc3)ccc2-n2nncc2C1,21.5*,nt,nt,-48.7,-0.3,-24.1,10.3,7.2,
C=CCNC(=O)c1c(N)n(Cc2ccco2)c2nc3ccccc3nc12,10.2,-16.9,-12.2,6.1,11.2,-4.9,nt,nt,
CCOC(=O)C1CCN(Cc2ccc(Cl)nc2)CC1,-0.8,3.4,1.1,-2.9,4.4,-3.2,nt,nt,
CN1C(=O)NC(=O)/C(=C/c2ccc([N+](=O)[O-])o2)C1=O,19.5*,nt,0.9,-5.4,8.7,4.0,-6.3,6.7,
O=C(Cn1nc(-c2ccc(Cl)cc2)ccc1=O)N1CCC2(CC1)OCCO2,13.2,1.4,-7.2,-1.1,-3.9,-1.2,nt,nt,
O=[N+]([O-])c1ccc(N2CCCCCC2)c2nonc12,79.2*,15.0,-6.7,23.2,-6.9,-16.8,103.1*,87.4*,
COCCNC(=O)c1c(N)n(Cc2ccco2)c2nc3ccccc3nc12,1.3,9.4,-6.5,3.6,7.4,-5.4,nt,nt,
CN1C(=O)NC(=O)/C(=C\c2ccc([N+](=O)[O-])o2)C1=O,nt,5.4,-5.9,nt,nt,nt,nt,nt,
CC(C)Nc1ccc(Nc2ccccc2)cc1,-2.8,69.2*,-0.3,43.1*,-8.7,12.1,nt,nt,HTRA1 inh conf=53.0*;ABHD4 confirm=34.5*
CC1=C(O)C(=O)C=C2C1=CC=C1C2(C)CCC2(C)C3CC(C)(C(=O)O)CCC3(C)CCC12C (stereo not drawn),2.0,48.2*,nt,49.4*,6.7,12.8,nt,nt,HTRA1 inh conf=44.5*;ABHD4 confirm=48.4*
CCOC(=O)[C@]12Cc3ccc4ccccc4c3[C@H]1N(Cc1ccccc1)C(=O)c1ccccc12,-0.9,nt,nt,-15.0,-9.8,-6.6,nt,nt,
CCCCn1c(O)c(/C=N/NC(=O)c2ccncc2)c(=O)[nH]c1=O,10.8,7.2,-4.0,7.2,-1.3,0.9,nt,nt,
C=CC1CN2CCC1CC2c1[nH]c2ccccc2c1CCO (stereo not drawn),6.4,0.6,5.4,4.9,-5.2,0.4,nt,nt,
CSCCC(c1nnnn1-c1ccc2c(c1)OCCO2)N1CCC(n2c(=O)[nH]c3ccccc32)CC1 (stereo not drawn),-3.4,nt,nt,-6.5,-6.2,-3.3,nt,nt,
COc1cccc2c1C(=O)c1c(O)c3c(c(O)c1C2=O)CC(O)(C(C)=NO)CC3OC1CC(N)C(O)C(C)O1 (stereo not drawn),143.5*,56.0*,nt,59.0*,-2.2,55.0*,167.1*,135.8*,HTRA1 inh conf=66.6*;ABHD4 confirm=58.9*;SIAE confirm=43.8*
CCCCCCn1c(=O)c(C(=O)Nc2ncccc2O)c(O)c2ccccc21,26.4*,7.5,-3.4,6.4,-1.8,3.3,-2.8,22.4*,
CCC(=NCC1CCCO1)c1c(O)n(Cc2ccccc2)c(=O)[nH]c1=O (stereo not drawn),7.4,0.1,0.5,-5.2,-27.6,-12.6,nt,nt,
CC1C2Cc3ccc(O)cc3C1(C)CCN2CC1CC1 (stereo not drawn),1.7,nt,nt,4.3,0.6,0.0,nt,nt,
CC12C=CC(=O)CC1CCC1C2CCC2(C)C(O)C(O)CC12 (stereo not drawn),-9.0,-1.0,nt,2.8,2.3,-3.1,nt,nt,
CC(Cc1ccc(O)cc1)NCC(O)c1ccc(O)c(O)c1 (stereo not drawn),7.5,53.6*,nt,53.0*,-4.8,9.1,nt,nt,HTRA1 inh conf=53.2*;ABHD4 confirm=60.1*
O=C(N/N=C/c1c(O)n(CCc2ccccc2)c(=O)[nH]c1=O)c1ccccc1,37.1*,nt,-2.9,8.6,-20.7,-0.8,-6.2,5.9,
COc1c(OP2(=S)OCC(C)(C)CO2)cnn(C2CCCCC2)c1=O,-3.1,nt,nt,29.0,1.9,3.6,nt,nt,
NN=C1C(Cl)=C(Cl)C(Cl)=C1Cl,23.4*,26.4,nt,28.0,-7.8,0.5,11.2,9.1,
SMILES,TCR CD3 inh,HTRA1 inhibitor,PAD4 inh,mABHD4 FP,TDP2 absorb,SIAE inh,BSA TAMRA ctr,TCR-CD3 inh conf,others
C#C[C@]1(O)CC[C@H]2[C@@H]3CCC4=CC(=O)CC[C@]4(C)[C@H]3CC[C@@]21C,19.6*,6.6,-3.7,-3.3,5.6,7.7,-0.2,0.5,
Cc1cccc(N2C(=O)NC(=O)/C(=C/c3cc4c(cc3[N+](=O)[O-])OCO4)C2=O)c1,3.2,40.8*,-2.7,39.2*,-4.8,10.6,nt,nt,HTRA1 inh conf=3.2;ABHD4 confirm=13.0
O=C1C=C(N2CC2)c2ccccc2C1=O,16.9,50.7*,nt,66.5*,52.0*,16.6,nt,nt,HTRA1 inh conf=31.0;ABHD4 confirm=30.0*
COc1ccccc1CN1CCN(C(=O)COc2cccc(C)c2)CC1,8.6,-0.1,-0.4,10.3,-9.3,1.7,nt,nt,
Oc1cccc2nc3ccccc3nc12,0.5,67.4*,2.8,17.7,2.7,17.9*,nt,nt,HTRA1 inh conf=59.5*;SIAE confirm=-9.9
CC/C(=N\NC(=O)c1ccccc1)c1c(O)n(Cc2ccccc2)c(=O)[nH]c1=O,21.4*,nt,-3.6,5.9,8.4,11.4,1.7,16.2,
CN(CCCCC(=O)/C=N/O)Cc1ccccc1 (tested in a mixture with another compound),-0.4,-5.7,1.0,-1.3,-1.9,8.9,nt,nt,
CCN1CCN(c2cc(N3CCCC3)c(F)cc2[N+](=O)[O-])CC1,-0.2,3.0,-2.9,-3.4,6.5,2.2,nt,nt,
Nc1ccc(CCN2CCN(c3cccc(C(F)(F)F)c3)CC2)cc1,43.9*,-1.2,-3.4,-2.7,-4.7,4.2,-4.3,-0.1,
